Bioassay records as filed in PubChem BioAssay.
procasp7 counter: counter-screen: procaspase-7 (human) activation; recombinant procaspase-7, Ac-DEVD-pNA absorbance 405 nm; D23A/D198A/D206A triple mutant, cannot self-cleave; scale: DMSO 0, 5 µM enzyme 100; actives 0.093% (n = 330,000); AID 463210; activation, % at 8.5 µM;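 active means percent activation above the screen-wide mean plus 3 SD, cut at about 25% in these data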
Target sequence (P55210 whole entry D23A/D198A/D206A): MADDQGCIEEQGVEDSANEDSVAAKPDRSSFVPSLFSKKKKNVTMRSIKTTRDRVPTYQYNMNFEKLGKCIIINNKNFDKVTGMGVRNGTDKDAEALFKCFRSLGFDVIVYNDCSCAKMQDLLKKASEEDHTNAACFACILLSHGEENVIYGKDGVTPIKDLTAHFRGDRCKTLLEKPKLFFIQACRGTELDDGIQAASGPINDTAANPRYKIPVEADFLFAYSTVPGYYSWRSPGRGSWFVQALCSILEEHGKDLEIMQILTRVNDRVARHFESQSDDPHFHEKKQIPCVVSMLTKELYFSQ
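buffer or medium = Zinc-free HEPES/NaCl buffer, pH 7.4 | material = Procaspase-7 triple mutant (PC-7 D3A) | input = 2 µM procaspase-7 mutant as dispensed | signal = Epi-absorbance of released pNA at 405 nm, two timepoints | timing = 1 h preincubation, 2 h reaction | replicates = singlicate compound testing | evaluation = % activation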
PolyA inh: yeast polyadenylation inhibition. S. cerevisiae SKY197-pL101 polyadenylation reporter, beta-gal luminescence; efflux-impaired pdr1/pdr3 knockout yeast; score 100 = 6 SD above DMSO. activity score, % at 12 µM. actives 0.02% (n = 300,000). AID 1875;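 active means lowest replicate activity score at least 50, where 100 means six control SD above control mean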;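 further: yeast exposed to compound for 9 h at 30 °C; higher score means more reporter readthrough which indicates perturbed polyadenylation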
procasp3 activ: procaspase-3 (human) activation | P42574 | recombinant procaspase-3 D3A, Ac-DEVD-pNA absorbance 405 nm | activation, % at 8.5 µM | actives 0.11% (n = 330,000) | AID 463141;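 active means activation above the mean of all tested compounds plus 3 SD, cut at about 21% in these data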
Target sequence (P42574 whole entry D9A/D28A/D175A): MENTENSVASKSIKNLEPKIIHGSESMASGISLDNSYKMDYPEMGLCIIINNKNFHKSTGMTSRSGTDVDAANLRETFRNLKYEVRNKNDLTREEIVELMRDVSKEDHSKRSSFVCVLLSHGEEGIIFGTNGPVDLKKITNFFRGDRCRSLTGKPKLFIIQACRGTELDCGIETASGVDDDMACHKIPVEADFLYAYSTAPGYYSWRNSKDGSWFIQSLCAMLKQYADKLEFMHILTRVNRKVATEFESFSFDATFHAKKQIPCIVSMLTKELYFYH
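material = Procaspase-3 D3A mutant | probe or stimulus = Ac-DEVD-pNA | compound = single dose, 8.5 µM nominal compound, 0.8% DMSO | timing = 1 h preincubation, 2 h reaction | measured by = 405 nm absorbance of p-nitroaniline, reads at 0 and 120 min | benchmarks = DMSO-only low control, 5 µM PC-3 D3A high control | repeats = singlicate, each compound tested once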
Neddylation inh: inhibitors of human cullin neddylation | actives 0.58% (n = 360,000) | TR-FRET cullin neddylation, biochemical | calls only at 25 µM; in the data active means inhibition above about 36%
VIM-2 inhibitor: inhibitors of Pseudomonas aeruginosa VIM-2 metallo-beta-lactamase; actives 0.89% (n = 290,000); inhibition, % at 5.6 µM; purified VIM-2, nitrocefin hydrolysis, epi-absorbance fluorescence;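 active means inhibition above the mean of all tested compounds plus 3 SD, cutoff set per screening run, cut at about 7.5% in these data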;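 further: red hydrolysis product quenches plate fluorescence so inhibitors raise well fluorescence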
IMP-1 inh: blocks Pseudomonas aeruginosa IMP-1 metallo-beta-lactamase. purified IMP-1, nitrocefin hydrolysis, epi-absorbance fluorescence. inhibition, % at 5.6 µM. actives 0.45% (n = 290,000);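 active means inhibition above the mean plus 3 SD of all compounds in the same screening run, cut at about 4.5% in these data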
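Test system: recombinant IMP-1 enzyme, purified / Medium: HEPES buffer pH 7.1 with ZnSO4 and Brij 35 / Doses: single dose, 5.6 µM / Times: 25 °C, 15 min preincubation, 25 min reaction / Detection: Epi-absorbance via hydrolysed-nitrocefin quenching of white-plate fluorescence, 480/530 nm, EDTA stop / Evaluation: percent inhibition from optical density relative to buffer-blank wells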
Neddyl inh conf: cullin neddylation inhibition, confirmation. shares compounds with Neddylation inh. TR-FRET cullin neddylation biochemical assay. calls only at 25 µM. actives 13% (n = 1,800). AID 652217; in the data active means inhibition above about 40%;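 further: neddylation substrate is the cullin 1 ring ligase complex with SKP2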
Each line names hits and unclear results; the compound was inactive in the other large screens (follow-up assays come after a bar, where shown). Sampled rows, rich in hits. Any-hit rate of the full collection: about 1.7%.

Cc1c(C(=O)Nc2ccc(S(N)(=O)=O)cc2)oc2ccc(Cl)cc12	Neddylation inh active | Neddyl inh conf inactive
Cc1ccc(C(=O)Nc2sc3c(c2C(=O)O)CCCCC3)o1	none (not shown: Neddylation inh)
N=C1C(c2nc3ccccc3s2)=C(O)CN1NC(=O)c1ccco1	none
O=C(Nc1ccc2c(c1)OCO2)c1cc(-c2ccc(O)cc2)on1	Neddylation inh active | Neddyl inh conf active
CCCc1cc(=O)oc2cc(OCC(=O)N3C[C@H]4C[C@@H](C3)c3cccc(=O)n3C4)c(Cl)cc12	none
CC(C)CSc1nnc2c3ccccc3n(C)c2n1	none
COC(=O)c1sc(-c2ccc(Cl)cc2)cc1N	none
Cc1cc(=O)oc2cc(NC(=S)NNC(=O)c3c(Cl)cnn3C)ccc12	Neddylation inh active | Neddyl inh conf inactive
C(=C\c1nnc(-c2cccs2)o1)/c1ccccc1	Neddylation inh active | Neddyl inh conf inactive
Nc1nccnc1C(=O)OCC(=O)NCCc1ccc(S(N)(=O)=O)cc1	Neddylation inh active (not shown: VIM-2 inhibitor, IMP-1 inh)
COc1ccc(NC(=O)NNS(=O)(=O)c2ccc(Br)cc2)cc1	none (no result: procasp7 counter, procasp3 activ)
CCCCNC(=O)OCC(CC)NC(=O)OCC(C)C (stereo unspecified)	IMP-1 inh 8.7
COc1cc2[nH]c3c(c2cc1OC)CCN1CCCC[C@@H]31	PolyA inh inconclusive, Neddylation inh active (no result: VIM-2 inhibitor, IMP-1 inh) | Neddyl inh conf inactive
CC(C)C[C@@H](CSc1ccccc1)N1CCN(CCc2ccccc2)CCC1=O	Neddylation inh active | Neddyl inh conf inactive
Cc1cc(=O)oc2c(C)c(OC(C)C(=O)NCC(O)c3ccccc3)ccc12 (stereo unspecified)	none
CC(C)(C)NC(=O)c1cc(-c2ccc3c(c2)OCO3)nc2ccccc12	Neddylation inh active | Neddyl inh conf inactive
COc1cc(C(=O)N/N=C/c2sc(N3CCOCC3)nc2-c2ccccc2)cc(OC)c1OC	Neddylation inh active | Neddyl inh conf inactive
CN=Cc1c(NC)nc2c(C)cccn2c1=O	Neddylation inh active | Neddyl inh conf active
O=C(CCC(=O)c1cccs1)NC(c1ccccc1)c1ccccc1	none
CC(NC(=O)C1=CC=CN2CCS(=O)(=O)N=C12)c1ccc(Cl)c(Cl)c1 (stereo unspecified)	Neddylation inh active (no result: PolyA inh, VIM-2 inhibitor, IMP-1 inh) | Neddyl inh conf active
COC(=O)c1nc(N)sc1-c1ccc(Cl)cc1	none (not shown: Neddylation inh)
CCSc1nc(-c2ccccc2)c(-c2ccccc2)n1CC(O)CO (stereo unspecified)	Neddylation inh active | Neddyl inh conf inactive
Nc1c(C(=O)Nc2ccc3c(c2)OCCO3)nnn1Cc1cccc(Cl)c1	none (no result: VIM-2 inhibitor, IMP-1 inh)
COc1ccccc1C1C(C(N)=O)=C(C)Nc2ncnn21 (stereo unspecified)	IMP-1 inh 6.8
C=CCOc1ccccc1C1C2=C(CC(C)(C)CC2=O)Nc2c1c(=O)n(C)c(=O)n2C (stereo unspecified)	none (not shown: Neddylation inh)
CCc1cc(-c2n[nH]c(=S)n2-c2cccc(C)c2)cs1	none
CCc1c(C)nc2c(C#N)c(C)[nH]n2c1=O	none
CNc1nc2c(C)cccn2c(=O)c1C=NCc1ccccc1	none
Cc1[nH]c2ccccc2c1C(=O)COC(=O)c1ccc2c(=O)n3c(nc2c1)CCC3	none
Cc1cc(C)c2c(N)c(C(=O)c3ccccc3)sc2n1	Neddylation inh active | Neddyl inh conf active
COc1cccc(C2NC(=O)NC(C)=C2C(=O)Nc2ccccc2C)c1 (stereo unspecified)	none (no result: procasp7 counter, procasp3 activ, Neddylation inh)
COC(=O)c1sc(N2C(=O)C(=O)/C(=C(/O)c3ccc(C)cc3)C2c2ccco2)nc1C (stereo unspecified)	none (no result: Neddylation inh)
CC(C)Oc1cc2oc(=O)c3c(c2cc1Cl)CCC3	none
CCOc1ccccc1C(=O)Nc1nnc(SCC(=O)N2CCCC2)s1	none (no result: procasp7 counter, PolyA inh, procasp3 activ, VIM-2 inhibitor, IMP-1 inh)
OCCN1CCN(c2nc3ccccc3nc2-c2ccccc2)CC1	Neddylation inh active | Neddyl inh conf inactive
CSc1ccc(/C=N/n2nnnc2N)cc1	Neddylation inh active | Neddyl inh conf active
COc1ccc(S(=O)(=O)Nc2ccccc2C(=O)NCc2ccco2)cc1	Neddylation inh active | Neddyl inh conf active
